ChEMBL document CHEMBL1255538, “Synthesis and molecular docking study of novel coumarin derivatives containing 4,5-dihydropyrazole moiety as potential antitumor agents” (Bioorg Med Chem Lett, 2010)
≈ marks a conversion by molar mass, not a printed value.

Legend:
[1] = biological target: Telomerase reverse transcriptase (Homo sapiens, UniProt O14746); experiment: Inhibition of telomerase in human SGC7901 cells by TRAP assay; assay type: cell-based, SGC-7901
Method in brief: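 Modified TRAP assay using SGC-7901 cell extract as the telomerase source. IC50 taken from three experiments in triplicate, mean ± SD.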

[2] = biological target: DNA polymerase I, thermostable (Thermus aquaticus, UniProt P19821); experiment: Inhibition of Taq polymerase
DNA polymerase I, thermostable, sequence (P19821 whole entry): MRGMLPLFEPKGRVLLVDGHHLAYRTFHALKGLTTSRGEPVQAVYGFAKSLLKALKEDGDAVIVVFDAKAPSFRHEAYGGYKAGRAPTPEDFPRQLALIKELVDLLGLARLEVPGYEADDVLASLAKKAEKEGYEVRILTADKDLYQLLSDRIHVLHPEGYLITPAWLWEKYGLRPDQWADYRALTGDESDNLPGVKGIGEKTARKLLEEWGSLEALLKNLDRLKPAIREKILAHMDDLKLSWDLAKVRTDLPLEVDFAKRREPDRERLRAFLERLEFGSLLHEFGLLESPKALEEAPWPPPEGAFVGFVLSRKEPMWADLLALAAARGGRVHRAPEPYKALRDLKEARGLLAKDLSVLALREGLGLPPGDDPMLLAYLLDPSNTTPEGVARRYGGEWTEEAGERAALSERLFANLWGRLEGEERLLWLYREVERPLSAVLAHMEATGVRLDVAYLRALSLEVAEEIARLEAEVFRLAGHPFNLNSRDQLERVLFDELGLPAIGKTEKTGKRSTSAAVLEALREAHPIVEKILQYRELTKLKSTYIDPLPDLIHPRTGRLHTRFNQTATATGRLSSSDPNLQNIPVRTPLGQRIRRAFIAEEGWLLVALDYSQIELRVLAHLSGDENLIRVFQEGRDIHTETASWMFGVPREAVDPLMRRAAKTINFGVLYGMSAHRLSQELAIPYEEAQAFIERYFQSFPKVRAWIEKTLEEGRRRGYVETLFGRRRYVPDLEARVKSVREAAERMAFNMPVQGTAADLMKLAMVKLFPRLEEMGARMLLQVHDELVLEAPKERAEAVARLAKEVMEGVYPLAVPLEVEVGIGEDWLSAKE
Method in brief: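 Taq polymerase inhibition was monitored alongside the modified TRAP assay to detect interference with the amplification step. IC50 was the concentration giving 50% Taq polymerase inhibition.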

SGC-7901 [3] = experiment: Cytotoxicity against human SGC7901 cells after 48 hrs by MTT assay; assay type: functional, cell-based
Method in brief: (§1)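 Tumour cells grown to log phase in RPMI 1640 with 10% FBS, seeded at 3 × 10⁴ cells/mL, preincubated 24 h at 37 °C, 5% CO₂. Test samples at pre-set concentrations were added to 6 wells, with 5-fluorouracil as positive reference, for 48 h. MTT was then added for 4 h, formazan was dissolved in DMSO and absorbance read at 570 nm. IC50 from three experiments in triplicate, mean ± SD.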

PC-3 = experiment: Cytotoxicity against human PC3 cells after 48 hrs by MTT assay; assay type: functional, cell-based; method in brief: as §1
SGC-7901 [4] = experiment: Selectivity index, ratio of IC50 for Taq polymerase to IC50 for telomerase in human SGC7901 cells; assay type: cell-based
Method in brief: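 Ratio of the concentration giving 50% Taq polymerase inhibition to the concentration giving 50% telomerase inhibition. Telomerase was measured by modified TRAP with SGC-7901 cell extract.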

A-431 = experiment: Cytotoxicity against human A431 cells after 48 hrs by MTT assay; assay type: functional, cell-based; method in brief: as §1
[5] = Homo sapiens, SGC-7901, 48 h, read-out: IC50
[6] = Homo sapiens, PC-3, 48 h, read-out: IC50
[7] = Homo sapiens, A-431, 48 h, read-out: IC50

Telomerase reverse transcriptase, sequence (O14746 whole entry): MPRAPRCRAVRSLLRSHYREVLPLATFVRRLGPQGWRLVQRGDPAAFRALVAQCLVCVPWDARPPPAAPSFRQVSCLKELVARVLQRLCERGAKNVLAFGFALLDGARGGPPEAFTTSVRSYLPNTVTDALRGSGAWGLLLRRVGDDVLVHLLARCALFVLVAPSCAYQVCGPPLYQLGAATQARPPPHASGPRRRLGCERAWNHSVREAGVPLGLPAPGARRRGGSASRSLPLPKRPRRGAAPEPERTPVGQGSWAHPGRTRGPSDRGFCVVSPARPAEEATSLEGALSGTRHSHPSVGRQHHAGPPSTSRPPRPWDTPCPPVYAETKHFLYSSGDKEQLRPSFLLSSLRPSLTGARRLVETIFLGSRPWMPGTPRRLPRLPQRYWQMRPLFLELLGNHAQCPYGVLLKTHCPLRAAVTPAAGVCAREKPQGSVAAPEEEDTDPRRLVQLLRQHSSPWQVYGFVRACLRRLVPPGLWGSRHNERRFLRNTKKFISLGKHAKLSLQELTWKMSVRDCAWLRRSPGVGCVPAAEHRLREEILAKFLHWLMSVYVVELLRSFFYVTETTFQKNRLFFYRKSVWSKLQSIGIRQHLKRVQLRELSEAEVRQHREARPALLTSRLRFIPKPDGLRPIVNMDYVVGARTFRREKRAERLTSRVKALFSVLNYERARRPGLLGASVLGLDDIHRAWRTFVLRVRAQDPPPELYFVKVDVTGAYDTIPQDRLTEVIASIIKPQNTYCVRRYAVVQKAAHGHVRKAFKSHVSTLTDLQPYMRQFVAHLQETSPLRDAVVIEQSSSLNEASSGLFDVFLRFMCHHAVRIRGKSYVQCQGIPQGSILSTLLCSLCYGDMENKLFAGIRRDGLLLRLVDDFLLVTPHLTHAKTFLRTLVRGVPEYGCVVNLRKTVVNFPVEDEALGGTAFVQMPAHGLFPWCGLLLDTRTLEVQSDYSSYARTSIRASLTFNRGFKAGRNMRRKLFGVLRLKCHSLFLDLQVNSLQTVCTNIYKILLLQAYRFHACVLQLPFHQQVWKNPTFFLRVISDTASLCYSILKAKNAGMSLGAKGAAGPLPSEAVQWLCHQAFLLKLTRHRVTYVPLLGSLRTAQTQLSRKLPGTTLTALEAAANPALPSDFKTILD

Row | Structure (SMILES) | IC50 ([1]; read-out: IC50) | IC50 ([2]; read-out: IC50) | IC50 (SGC-7901 [3]; [5]) | IC50 (PC-3; [6]) | Selectivity Index (SGC-7901 [4]) | IC50 (A-431; [7]) | IC50 ([1]; sgc-7901) | IC50 [2] | IC50 (SGC-7901 [3]; sgc-7901) | IC50 (PC-3; pc-3) | IC50 (A-431; a-431)
1 | CC(=O)N1N=C(c2cc3c(Br)cccc3oc2=O)CC1c1ccccc1 (centres undefined) | 1.8 µM | 4 µM | 28.9 µg/mL (≈ 70.3 µM) | 58.1 µg/mL (≈ 141 µM) | 2.2 | 48.1 µg/mL (≈ 117 µM) |  |  |  |  | 
2 | CC(=O)N1N=C(c2cc3ccccc3oc2=O)CC1c1ccc(Cl)cc1Cl (centres undefined) | 9.6 µM | 20.7 µM | 39.9 µg/mL (≈ 99.5 µM) | 46.7 µg/mL (≈ 116 µM) | 2.1 | 68.7 µg/mL (≈ 171 µM) |  |  |  |  | 
3 | COc1ccc(/C=C/C(=O)c2cc3ccccc3oc2=O)cc1 |  |  |  |  |  |  | Not Active | Not Active | Not Active | Not Active | Not Active
4 | CC[n+]1c(-c2ccccc2)c2cc(N)ccc2c2ccc(N)cc21 [HOMIDIUM BROMIDE] | 2.5 µM |  |  |  |  |  |  |  |  |  | 
5 | CC(=O)N1N=C(c2cc3c(Br)cccc3oc2=O)CC1c1ccc(O)cc1 (centres undefined) | 4 µM | 10 µM | 22.3 µg/mL (≈ 52.3 µM) | 38.8 µg/mL (≈ 90.7 µM) | 2.5 | 68.3 µg/mL (≈ 160 µM) |  |  |  |  | 
6 | CC(=O)N1N=C(c2cc3ccccc3oc2=O)CC1c1ccccc1Cl (centres undefined) | 6.5 µM | 16.8 µM | 29.9 µg/mL (≈ 81.6 µM) | 55.1 µg/mL (≈ 150 µM) | 2.6 | 50.6 µg/mL (≈ 138 µM) |  |  |  |  | 
7 | CC(=O)N1N=C(c2cc3ccccc3oc2=O)CC1c1ccc(O)cc1 (centres undefined) | 29.1 µM | 58.5 µM | 35.9 µg/mL (≈ 103 µM) | 58.7 µg/mL (≈ 169 µM) | 2 | 73 µg/mL (≈ 209 µM) |  |  |  |  | 
8 | CC1=NN(C=O)C(c2ccccc2O)C1 (centres undefined) |  |  |  | 65.1 µg/mL (≈ 319 µM) |  |  | Not Active | Not Active | Not Active |  | Not Active
9 | CC(=O)N1N=C(c2cc3ccccc3oc2=O)CC1c1ccccc1 (centres undefined) | 2 µM | 6 µM | 2.69 µg/mL (≈ 8.09 µM) | 40.2 µg/mL (≈ 121 µM) | 3 | 51.7 µg/mL (≈ 156 µM) |  |  |  |  | 
10 | COc1ccc(C2CC(c3cc4ccccc4oc3=O)=NN2C(C)=O)cc1 (centres undefined) | 36.7 µM |  | 48.7 µg/mL (≈ 134 µM) |  |  | 68.7 µg/mL (≈ 190 µM) |  | Not Active |  | Not Active | 
11 | O=c1[nH]cc(F)c(=O)[nH]1 [FLUOROURACIL] |  |  |  | 2.48 µg/mL (≈ 19.1 µM) |  | 2.17 µg/mL (≈ 16.7 µM) |  |  |  |  | 
